# The M2OR odorant receptor database
# Experiments:
# Conditions in all cases: stereoisomer not certain
# UniProt L7MU75 = target: T1, UniProt L7MU75
# T1 sequence (whole entry): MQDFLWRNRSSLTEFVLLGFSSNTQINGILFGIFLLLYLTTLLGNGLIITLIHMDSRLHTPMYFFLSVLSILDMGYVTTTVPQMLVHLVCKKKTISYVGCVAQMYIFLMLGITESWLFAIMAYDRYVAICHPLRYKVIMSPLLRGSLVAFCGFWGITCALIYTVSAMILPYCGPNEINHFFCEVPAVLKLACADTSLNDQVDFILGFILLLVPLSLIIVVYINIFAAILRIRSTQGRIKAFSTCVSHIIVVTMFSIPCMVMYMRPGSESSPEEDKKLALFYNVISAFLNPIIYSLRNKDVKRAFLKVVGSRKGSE
# Method in brief: (§1)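 Whether a receptor–molecule pair is responsive (active) rests on the original authors' judgment that its measured signal was statistically different from baseline. Pairs without that judgment are non-responsive (inactive). Sources used varied assay methods, commonly transient luciferase assays in mammalian cell lines.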
# UniProt L7N210 = target: T2, UniProt L7N210
# T2 sequence (whole entry): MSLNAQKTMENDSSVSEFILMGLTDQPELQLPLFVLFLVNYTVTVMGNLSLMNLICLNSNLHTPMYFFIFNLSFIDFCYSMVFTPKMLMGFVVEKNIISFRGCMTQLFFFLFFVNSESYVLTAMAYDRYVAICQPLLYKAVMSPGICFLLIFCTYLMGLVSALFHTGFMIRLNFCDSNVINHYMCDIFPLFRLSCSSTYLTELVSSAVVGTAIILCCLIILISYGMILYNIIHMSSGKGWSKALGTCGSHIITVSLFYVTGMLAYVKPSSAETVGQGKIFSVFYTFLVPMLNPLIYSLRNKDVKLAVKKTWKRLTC
# Method in brief: as §1
# UniProt Q3KPB0 = target: T3, UniProt Q3KPB0
# T3 sequence (whole entry): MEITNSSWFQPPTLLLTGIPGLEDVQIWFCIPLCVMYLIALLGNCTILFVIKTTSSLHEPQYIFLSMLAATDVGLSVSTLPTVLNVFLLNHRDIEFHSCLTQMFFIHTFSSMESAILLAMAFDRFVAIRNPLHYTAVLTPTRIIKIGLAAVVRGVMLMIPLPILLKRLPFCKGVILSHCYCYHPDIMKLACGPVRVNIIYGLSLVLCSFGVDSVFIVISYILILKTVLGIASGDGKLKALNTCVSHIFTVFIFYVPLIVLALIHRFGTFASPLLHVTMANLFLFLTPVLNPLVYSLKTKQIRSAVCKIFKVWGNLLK
# Method in brief: as §1
# UniProt Q3U0P3 = target: T4, UniProt Q3U0P3
# T4 sequence (whole entry): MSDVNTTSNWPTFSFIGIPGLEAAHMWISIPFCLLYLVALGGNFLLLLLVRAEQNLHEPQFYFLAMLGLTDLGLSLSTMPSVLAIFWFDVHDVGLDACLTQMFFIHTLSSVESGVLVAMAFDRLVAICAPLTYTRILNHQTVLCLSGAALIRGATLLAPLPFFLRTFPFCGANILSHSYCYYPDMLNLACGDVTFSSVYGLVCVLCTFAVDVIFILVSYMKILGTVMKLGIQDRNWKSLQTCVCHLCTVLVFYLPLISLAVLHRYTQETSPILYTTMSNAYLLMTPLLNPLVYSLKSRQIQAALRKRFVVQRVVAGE
# Method in brief: as §1
# UniProt Q7TQU8 = target: T5, UniProt Q7TQU8
# T5 sequence (whole entry): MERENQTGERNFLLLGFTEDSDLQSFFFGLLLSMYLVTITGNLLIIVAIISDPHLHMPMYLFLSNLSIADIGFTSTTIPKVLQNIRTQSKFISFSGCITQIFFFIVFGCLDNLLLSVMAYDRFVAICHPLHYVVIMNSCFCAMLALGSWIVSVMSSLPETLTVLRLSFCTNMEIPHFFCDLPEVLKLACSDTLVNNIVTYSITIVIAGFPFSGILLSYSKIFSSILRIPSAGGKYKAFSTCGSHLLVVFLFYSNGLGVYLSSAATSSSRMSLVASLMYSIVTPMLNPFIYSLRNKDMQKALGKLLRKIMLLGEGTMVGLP
# Method in brief: as §1
# UniProt Q7TQV4 = target: T6, UniProt Q7TQV4
# T6 sequence (whole entry): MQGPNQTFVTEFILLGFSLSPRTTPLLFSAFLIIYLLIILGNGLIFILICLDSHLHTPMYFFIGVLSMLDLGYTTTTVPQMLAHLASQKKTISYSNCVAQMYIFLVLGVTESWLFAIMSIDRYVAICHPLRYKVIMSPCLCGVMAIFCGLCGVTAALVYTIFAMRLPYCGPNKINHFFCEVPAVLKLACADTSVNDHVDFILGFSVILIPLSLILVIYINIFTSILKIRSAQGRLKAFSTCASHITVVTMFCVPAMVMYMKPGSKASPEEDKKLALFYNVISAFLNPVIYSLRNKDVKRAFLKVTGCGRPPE
# Method in brief: as §1
# 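Note: active if original authors judged signal statistically different from baseline.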
SMILES,odorant receptor agonist call (UniProt L7MU75),odorant receptor agonist call (UniProt L7N210),odorant receptor agonist call (UniProt Q3KPB0),odorant receptor agonist call (UniProt Q3U0P3),odorant receptor agonist call (UniProt Q7TQU8),odorant receptor agonist call (UniProt Q7TQV4)
C1CCOC1,inactive,inactive,inactive,inactive,inactive,–
CSSSC,inactive,inactive,inactive,inactive,inactive,–
C=C(C)C1CC=C(C)CC1 (stereo unspecified),inactive,inactive,inactive,inactive,inactive,–
Cc1ccc(OC(=O)C(C)C)cc1,inactive,inactive,inactive,inactive,inactive,–
CCCC=O,inactive,inactive,inactive,inactive,inactive,–
CCCCCCC(C=O)=Cc1ccccc1,inactive,inactive,inactive,inactive,inactive,–
CCOC(=O)CC(C)C,inactive,inactive,inactive,inactive,inactive,–
COc1ccccc1,inactive,inactive,inactive,inactive,inactive,–
C=CC(C)=CCC=C(C)CCC=C(C)C,inactive,inactive,inactive,inactive,inactive,–
CCCCCCCCCCOC(C)=O,inactive,inactive,inactive,inactive,inactive,–
CSSCc1ccco1,inactive,inactive,inactive,inactive,inactive,–
CCCCCCCCC=CC=O,inactive,inactive,inactive,inactive,inactive,–
O=C(O)CCCCCCCCC(=O)O,inactive,inactive,inactive,inactive,inactive,–
CC(C)=C1CCC(C)CC1=O (stereo unspecified),inactive,inactive,inactive,inactive,inactive,–
CCc1occc(=O)c1O,active,active,inactive,inactive,inactive,–
COC(OC)c1ccccc1,inactive,inactive,inactive,inactive,inactive,–
CC(=O)C=CC1=C(C)CCCC1(C)C,inactive,inactive,inactive,inactive,inactive,–
C=CC(=C)CCC=C(C)C,inactive,inactive,inactive,inactive,inactive,–
CCCCCCCOC(=O)C(C)C,inactive,inactive,inactive,inactive,inactive,–
Cc1ccccc1OC(=O)C(C)C,inactive,inactive,inactive,inactive,inactive,–
CCC=CCCCCC=O,inactive,inactive,inactive,inactive,inactive,–
CC(C)=CCCC(C)=CCOC(=O)C(C)C,inactive,inactive,inactive,inactive,inactive,–
CCCCC=O,inactive,inactive,inactive,inactive,inactive,–

SMILES,odorant receptor agonist call (UniProt L7MU75),odorant receptor agonist call (UniProt L7N210),odorant receptor agonist call (UniProt Q3KPB0),odorant receptor agonist call (UniProt Q3U0P3),odorant receptor agonist call (UniProt Q7TQU8),odorant receptor agonist call (UniProt Q7TQV4)
CCCCCCCCCCCO,inactive,inactive,inactive,inactive,inactive,–
CC(=O)OC1(C)CCC23CC1C(C)(C)C2CCC3C (stereo unspecified),inactive,inactive,inactive,active,active,–
O=C(O)C1CCC1,inactive,inactive,inactive,inactive,inactive,–
C=C(C)C1CCC2(C)OC2C1 (stereo unspecified),inactive,inactive,inactive,inactive,inactive,–
CCCCCOC(=O)CC,inactive,inactive,inactive,inactive,inactive,–
CCCCCCCCOC=O,inactive,inactive,inactive,inactive,inactive,–
CCCCCCC=CC=O,inactive,inactive,inactive,inactive,inactive,–
CCCCCC(=Cc1ccccc1)C(OC)OC,inactive,inactive,inactive,inactive,inactive,–
CCC=CCCC=CC=O,inactive,inactive,inactive,inactive,inactive,–
CC(C)CCN,inactive,inactive,inactive,inactive,inactive,–
CCC(C)O (stereo unspecified),inactive,inactive,inactive,inactive,inactive,–
C=C(C)C1CCC(C)C(O)C1 (stereo unspecified),inactive,inactive,inactive,inactive,inactive,–
C=CC(=O)CCCCC,inactive,inactive,inactive,inactive,inactive,–
c1ccc2ncccc2c1,active,active,inactive,inactive,inactive,–
CCCCCCCCCC=CC=O,inactive,inactive,inactive,inactive,inactive,–
CC1CCC(C(C)C)C(=O)C1 (stereo unspecified),inactive,inactive,inactive,inactive,inactive,–
CCCCCCC(C)O (stereo unspecified),inactive,active,inactive,inactive,inactive,–
CC(=O)OCCc1ccccc1,inactive,active,inactive,inactive,inactive,–
CCOC(=O)C(C)CC (stereo unspecified),inactive,inactive,inactive,inactive,inactive,–
C=CC(=C)CCC=C(C)CCC=C(C)C,inactive,inactive,inactive,inactive,inactive,–
CC=Cc1ccc(OC)cc1,inactive,inactive,inactive,inactive,inactive,–
CCCCCOC(=O)CCCCC,inactive,inactive,inactive,inactive,inactive,inactive
